Reference: ChEMBL document CHEMBL3526093, “Oxidative ipso substitution of 2,4-difluoro-benzylphthalazines: identification of a rare stable quinone methide and subsequent GSH conjugate” (Drug Metab Dispos, 2012)

Legend:
[1] = Half life under physiological conditions; assay type: ADME
Cytochrome P450 1A2 = target: T1, Cytochrome P450 1A2 (Homo sapiens, UniProt P05177); experiment: Drug metabolism assessed as human CYP1A2-mediated quinone methide metabolite formation at 10 uM by LC/MS method; assay type: ADME; settings: recombinant enzyme
T1 sequence (P05177 whole entry): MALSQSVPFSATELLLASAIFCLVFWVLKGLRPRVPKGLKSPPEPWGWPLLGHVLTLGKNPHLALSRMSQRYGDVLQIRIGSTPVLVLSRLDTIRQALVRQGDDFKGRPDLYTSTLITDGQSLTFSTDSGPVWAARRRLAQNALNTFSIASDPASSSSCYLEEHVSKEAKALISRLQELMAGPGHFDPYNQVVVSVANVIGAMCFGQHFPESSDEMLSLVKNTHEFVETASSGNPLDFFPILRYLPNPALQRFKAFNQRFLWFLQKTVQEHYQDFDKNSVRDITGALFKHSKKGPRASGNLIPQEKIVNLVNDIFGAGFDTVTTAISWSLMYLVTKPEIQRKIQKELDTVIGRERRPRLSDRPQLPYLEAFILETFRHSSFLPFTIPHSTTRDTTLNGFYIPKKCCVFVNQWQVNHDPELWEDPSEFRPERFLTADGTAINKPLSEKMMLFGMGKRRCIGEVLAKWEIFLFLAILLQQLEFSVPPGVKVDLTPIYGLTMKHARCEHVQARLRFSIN
Summary of the method: (§1)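 Recombinant human P450 Supersomes (100 pmol/ml enzyme) in 0.1 M KH2PO4 pH 7.4 with 5 mM MgCl2 and substrate, prewarmed 2 min at 37°C. NADPH (2 mM) started the reaction, with GSH (5 mM) added 3 min later. Controls lacked GSH or NADPH. Aliquots at 0, 0.5 and 1 h were stopped in ice-cold acetonitrile, spun, and supernatants run on LC/MSn.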

[2] = Retention time of the compound by LC/MS method; assay type: physicochemical
Summary of the method: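 Reversed-phase C18 column (2.1 × 150 mm), 20 µl injection, 0.25 ml/min. A: 10 mM ammonium formate/0.1% formic acid in water. B: acetonitrile/0.1% formic acid. Gradient held at 10% B for 5 min, then to 90% B over 24 min, back to 10% B over 2 min, held 3 min (35 min run). Positive-ion electrospray detection.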

Cytochrome P450 3A4 [3] = target: T2, Cytochrome P450 3A4 (Homo sapiens, UniProt P08684); experiment: Drug metabolism assessed as human CYP3A4-mediated quinone methide metabolite formation at 10 uM by LC/MS method; assay type: ADME; settings: recombinant enzyme; summary of the method: as §1
T2 sequence (P08684 whole entry): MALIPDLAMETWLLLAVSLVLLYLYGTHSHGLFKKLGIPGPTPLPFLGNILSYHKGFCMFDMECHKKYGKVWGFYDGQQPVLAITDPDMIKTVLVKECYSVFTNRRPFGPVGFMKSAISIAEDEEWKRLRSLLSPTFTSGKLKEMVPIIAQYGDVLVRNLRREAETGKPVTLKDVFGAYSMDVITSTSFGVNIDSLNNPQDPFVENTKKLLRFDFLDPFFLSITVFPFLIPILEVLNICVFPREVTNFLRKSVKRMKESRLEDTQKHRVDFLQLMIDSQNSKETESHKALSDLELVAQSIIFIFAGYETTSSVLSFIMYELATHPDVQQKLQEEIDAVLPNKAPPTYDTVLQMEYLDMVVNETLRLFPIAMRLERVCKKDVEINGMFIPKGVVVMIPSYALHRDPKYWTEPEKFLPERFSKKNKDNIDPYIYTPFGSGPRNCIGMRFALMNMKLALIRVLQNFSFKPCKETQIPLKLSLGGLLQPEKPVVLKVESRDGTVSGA

Liver microsome [4] = experiment: Drug metabolism in human liver microsomes assessed as quinone methide metabolite formation at 10 uM by LC/MS method; assay type: ADME
Summary of the method: (§2)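 Pooled human liver microsomes (1 mg/ml protein) in 0.1 M KH2PO4 pH 7.4 with 5 mM MgCl2 and substrate, prewarmed 2 min at 37°C with shaking. Started with 2 mM NADPH, then 5 mM GSH added 3 min later. Controls omitted GSH or NADPH. Samples at 0, 0.5 and 1 h quenched in ice-cold acetonitrile, centrifuged, supernatant analysed by positive-ion ESI LC/MSn.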

Cytochrome P450 2D6 = Cytochrome P450 2D6 (Homo sapiens, UniProt P10635); experiment: Drug metabolism assessed as human CYP2D6-mediated quinone methide metabolite formation at 10 uM by LC/MS method; assay type: ADME; settings: recombinant enzyme; summary of the method: as §1
Cytochrome P450 2D6, sequence (P10635 whole entry): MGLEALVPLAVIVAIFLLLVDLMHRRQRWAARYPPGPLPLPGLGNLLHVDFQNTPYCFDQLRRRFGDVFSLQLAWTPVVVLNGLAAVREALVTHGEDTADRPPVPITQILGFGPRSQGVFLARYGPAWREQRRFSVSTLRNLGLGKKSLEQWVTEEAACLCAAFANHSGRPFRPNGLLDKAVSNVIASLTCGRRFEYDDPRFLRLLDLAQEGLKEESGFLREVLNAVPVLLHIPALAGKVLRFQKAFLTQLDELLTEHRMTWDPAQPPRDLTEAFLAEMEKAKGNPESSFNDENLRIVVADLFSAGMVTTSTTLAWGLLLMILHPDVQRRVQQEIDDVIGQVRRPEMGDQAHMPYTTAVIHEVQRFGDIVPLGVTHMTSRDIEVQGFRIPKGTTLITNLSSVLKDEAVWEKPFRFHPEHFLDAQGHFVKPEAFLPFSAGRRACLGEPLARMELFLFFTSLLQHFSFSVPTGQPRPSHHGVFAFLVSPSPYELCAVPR

Cytochrome P450 2E1 = Cytochrome P450 2E1 (Homo sapiens, UniProt P05181); experiment: Drug metabolism assessed as human CYP2E1-mediated quinone methide metabolite formation at 10 uM by LC/MS method; assay type: ADME; settings: recombinant enzyme; summary of the method: as §1
Cytochrome P450 2E1, sequence (P05181 whole entry): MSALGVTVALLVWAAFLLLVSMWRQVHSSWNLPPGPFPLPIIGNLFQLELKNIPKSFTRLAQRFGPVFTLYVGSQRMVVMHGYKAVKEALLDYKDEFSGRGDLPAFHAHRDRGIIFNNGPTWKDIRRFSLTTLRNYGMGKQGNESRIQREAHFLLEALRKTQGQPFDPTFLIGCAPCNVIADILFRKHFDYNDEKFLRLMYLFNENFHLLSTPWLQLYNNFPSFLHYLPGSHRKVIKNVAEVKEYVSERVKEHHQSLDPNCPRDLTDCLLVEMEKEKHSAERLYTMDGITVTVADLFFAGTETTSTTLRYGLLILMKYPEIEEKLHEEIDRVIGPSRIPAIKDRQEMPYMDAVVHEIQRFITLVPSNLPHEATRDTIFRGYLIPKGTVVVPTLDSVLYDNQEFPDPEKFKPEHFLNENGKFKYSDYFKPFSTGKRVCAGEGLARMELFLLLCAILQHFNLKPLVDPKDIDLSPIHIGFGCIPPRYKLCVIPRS

Cytochrome P450 2C19 = Cytochrome P450 2C19 (Homo sapiens, UniProt P33261); experiment: Drug metabolism assessed as human CYP2C19-mediated quinone methide metabolite formation at 10 uM by LC/MS method; assay type: ADME; settings: recombinant enzyme; summary of the method: as §1
Cytochrome P450 2C19, sequence (P33261 whole entry): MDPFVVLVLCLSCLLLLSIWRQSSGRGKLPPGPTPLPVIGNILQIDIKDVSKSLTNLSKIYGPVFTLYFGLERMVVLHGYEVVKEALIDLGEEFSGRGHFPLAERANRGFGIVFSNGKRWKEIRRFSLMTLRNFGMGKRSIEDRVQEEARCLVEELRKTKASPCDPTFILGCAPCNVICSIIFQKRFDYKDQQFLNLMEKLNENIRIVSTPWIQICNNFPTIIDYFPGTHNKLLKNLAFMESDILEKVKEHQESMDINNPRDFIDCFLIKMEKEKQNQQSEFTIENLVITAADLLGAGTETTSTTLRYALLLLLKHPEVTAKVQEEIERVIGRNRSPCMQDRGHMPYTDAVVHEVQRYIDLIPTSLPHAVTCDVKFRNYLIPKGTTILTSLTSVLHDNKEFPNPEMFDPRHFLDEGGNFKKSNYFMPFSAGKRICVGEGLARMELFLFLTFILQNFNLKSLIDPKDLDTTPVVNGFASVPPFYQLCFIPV

Cytochrome P450 2C9 = Cytochrome P450 2C9 (Homo sapiens, UniProt P11712); experiment: Drug metabolism assessed as human CYP2C9-mediated quinone methide metabolite formation at 10 uM by LC/MS method; assay type: ADME; settings: recombinant enzyme; summary of the method: as §1
Cytochrome P450 2C9, sequence (P11712 whole entry): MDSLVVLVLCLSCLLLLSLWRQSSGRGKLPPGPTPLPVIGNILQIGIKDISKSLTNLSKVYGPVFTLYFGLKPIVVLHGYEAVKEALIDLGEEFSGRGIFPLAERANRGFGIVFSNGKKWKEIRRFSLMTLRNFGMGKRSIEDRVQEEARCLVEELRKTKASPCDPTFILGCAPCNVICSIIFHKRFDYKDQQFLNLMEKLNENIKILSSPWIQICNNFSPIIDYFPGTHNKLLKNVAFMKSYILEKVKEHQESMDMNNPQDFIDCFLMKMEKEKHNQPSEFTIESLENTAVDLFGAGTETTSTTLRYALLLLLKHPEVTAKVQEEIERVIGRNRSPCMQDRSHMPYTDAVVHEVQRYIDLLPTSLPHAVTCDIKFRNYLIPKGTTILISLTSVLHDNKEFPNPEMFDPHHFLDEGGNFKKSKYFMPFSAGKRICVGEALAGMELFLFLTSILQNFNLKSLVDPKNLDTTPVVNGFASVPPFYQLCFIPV

Liver microsome [5] = experiment: Drug level in human liver microsomes treated with 10 uM [2-(6-(4-(4-(2,4-difluorobenzyl)phthalazin-1-yl)piperazin-1-yl)pyridin-3-yl)propan-2-ol] by LC/MS method; assay type: ADME; summary of the method: as §2
Cytochrome P450 3A4 [6] = target: T2, Cytochrome P450 3A4; experiment: Drug metabolism assessed as human CYP3A4-mediated compound formation using 10 uM [2-(6-(4-(4-(2,4-difluorobenzyl)phthalazin-1-yl)piperazin-1-yl)pyridin-3-yl)propan-2-ol] by LC/MS method; assay type: ADME; settings: recombinant enzyme; summary of the method: as §1

| SMILES | half-life [1] [h] | Retention_time [2] [min] | Drug metabolism (Liver microsome [5]) | Drug metabolism (Cytochrome P450 3A4 [6]) | further results |
| --- | --- | --- | --- | --- | --- |
| C/C=C(/C(=C1C=CC(=O)C=C1)c1ccc(OCCN(C)C)cc1)c1ccccc1 | 3 |  |  |  |  |
| CC(C)(O)c1ccc(N2CCN(c3nnc(Cc4ccc(F)cc4F)c4ccccc34)CC2)nc1 |  | 14.8 |  |  | Drug metabolism (Cytochrome P450 1A2): metabolite_not_detected; Drug metabolism (Cytochrome P450 3A4 [3]): metabolite_detected; Drug metabolism (Liver microsome [4]): metabolite_detected; Drug metabolism (Cytochrome P450 2D6): metabolite_not_detected; Drug metabolism (Cytochrome P450 2E1): metabolite_not_detected; Drug metabolism (Cytochrome P450 2C19): metabolite_not_detected; Drug metabolism (Cytochrome P450 2C9): metabolite_not_detected |
| CC(C)(O)c1ccc(N2CCN(c3nnc(/C=C4\C=CC(=O)C=C4F)c4ccccc34)CC2)nc1 |  | 17.46 | metabolite_detected | metabolite_detected |  |
| CC(C)(O)c1ccc(N2CCN(c3nnc(Cc4cc(SC[C@H](NC(=O)CC[C@H](N)C(=O)O)C(=O)NCC(=O)O)c(O)cc4F)c4ccccc34)CC2)nc1 |  | 9.92 | metabolite_detected | metabolite_detected |  |
| C/C=C(/C(=C1C=CC(=O)C=C1)c1ccccc1)c1ccccc1 | 4 |  |  |  |  |
